Tests used:
[1] = test system: primary mouse pulmonary fibroblasts; format: cell-based; details: 20 μM, 36 h
Procedure, shortened: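 Primary pulmonary fibroblasts grown out from minced mouse lung (1 mm³ explants) in DMEM with 10% FBS; medium changed every 2 days, passaged with trypsin after one week. Cells transfected with N protein plasmid, then treated with test compound at 20 µM for 36 h. α-SMA and COL1A1 measured by western blot, normalized to tubulin.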

[2] = test system: CAGA luciferase reporter gene (a Smad3/4-dependent reporter); assay: CAGA luciferase reporter; format: cell-based, human; details: 20 μM, Smad3-dependent manner
Procedure, shortened: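 Cells co-transfected with a CAGA luciferase reporter (Smad3/4-dependent), a β-galactosidase expression vector and other plasmids, including N protein. Lysed 24 h after transfection; luciferase and β-gal activities measured. Luciferase activity normalized to β-gal to correct for transfection efficiency.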

MH1-MH2 interaction = MH1-MH2 interaction (Homo sapiens, UniProt P84022); assay: coIP and GST pull-down, MH1-MH2 interaction of Smad3; format: biochemical; details: coIP assay, GST pull-down assay
MH1-MH2 interaction, sequence (P84022 10-136 limits assumed): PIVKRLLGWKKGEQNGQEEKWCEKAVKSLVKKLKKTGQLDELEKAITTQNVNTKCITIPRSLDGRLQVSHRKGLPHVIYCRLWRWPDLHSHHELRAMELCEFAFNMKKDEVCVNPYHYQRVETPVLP
MH1-MH2 interaction, sequence (P84022 232-425 partner limits assumed): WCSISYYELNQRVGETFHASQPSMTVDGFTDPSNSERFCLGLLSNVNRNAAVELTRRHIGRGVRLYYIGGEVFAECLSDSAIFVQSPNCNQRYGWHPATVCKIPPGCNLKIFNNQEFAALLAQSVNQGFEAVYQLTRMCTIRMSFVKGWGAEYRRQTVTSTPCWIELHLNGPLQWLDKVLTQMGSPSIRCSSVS
Procedure, shortened: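 GST-tagged proteins expressed in E. coli BL21 and purified on glutathione-sepharose; His-tagged proteins purified on Ni-NTA. GST or GST-fusion bound to glutathione beads in PBS for 1 h at 4°C, washed with PBS, then with modified NP-40 buffer. CoIP: lysates incubated 3 h with antibody plus protein G-Sepharose, washed, and immunoblotted.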

[3] = test system: Adriamycin-induced renal fibrosis; assay: Adriamycin-induced renal fibrosis mouse model; format: in vivo, C57BL/6J mice; details: 3 mg/kg intraperitoneally daily, 7 days
[4] = test system: N protein-TβRI, TβRI-TβRII, TβRI-FKBP12 interactions; assay: Co-IP, interactions N protein-TβRI, TβRI-TβRII, TβRI-FKBP12; format: cell-based, human; details: HFL-1 cells
Procedure, shortened: (§1)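 HFL-1 cells transfected with an N protein plasmid using ViaFect. Lysates incubated 3 h with primary antibody plus protein G-Sepharose beads. Beads washed three times with NP-40 lysis buffer. Immunoprecipitates boiled in SDS loading buffer, resolved by SDS-PAGE, transferred to PVDF and probed; bands detected by enhanced chemiluminescence.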

[5] = test system: THP1 macrophages and differentiated HL60 neutrophils; assay: Transwell chemotaxis assay, recruitment by N protein-expressing HFL-1 cells; format: cell-based, human; details: 20 μM
Procedure, shortened: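 HFL-1 cells in 24-well plates transfected with plasmids for 12 h, then switched to serum-free Ham's F12 for a further 24 h. THP-1 macrophages seeded in the upper transwell chamber and incubated 16 h. Non-migrated cells removed with a swab; migrated cells stained with crystal violet.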

[6] = test system: Smad3 binding to promoters; assay: ChIP assay, Smad3 binding to cytokine gene promoters in HFL-1 cells; format: cell-based, human; details: ChIP analysis
Procedure, shortened: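 HFL-1 cells crosslinked with 1% formaldehyde for 10 min at room temperature, washed in ice-cold PBS, and lysed in SDS lysis buffer (1% SDS, 10 mM EDTA, 50 mM Tris pH 8.1) with protease inhibitors. Chromatin sonicated to 500–1000 bp, then incubated overnight at 4°C with antibody or rabbit IgG. Complexes pulled down on protein G-Sepharose, washed, eluted, crosslinks reversed, proteinase K-treated.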

Smad2 = Smad2 (Homo sapiens, UniProt Q15796); assay: ITC assay, binding to Smad2; details: GST-tagged protein
Smad2, sequence (Q15796 whole entry): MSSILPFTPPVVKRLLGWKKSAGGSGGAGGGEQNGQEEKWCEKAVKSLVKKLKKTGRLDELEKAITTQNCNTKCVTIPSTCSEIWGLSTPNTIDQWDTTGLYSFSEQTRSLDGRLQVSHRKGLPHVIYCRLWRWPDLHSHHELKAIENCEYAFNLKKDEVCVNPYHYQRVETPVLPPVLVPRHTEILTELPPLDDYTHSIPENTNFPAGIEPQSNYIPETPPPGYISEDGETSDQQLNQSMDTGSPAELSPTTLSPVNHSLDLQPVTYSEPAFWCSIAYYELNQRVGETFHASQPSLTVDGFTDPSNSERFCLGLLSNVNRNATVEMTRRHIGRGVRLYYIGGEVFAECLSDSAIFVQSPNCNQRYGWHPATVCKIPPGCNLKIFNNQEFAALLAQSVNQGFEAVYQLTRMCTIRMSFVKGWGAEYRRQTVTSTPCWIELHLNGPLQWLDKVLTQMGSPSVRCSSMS

TβRI polymerization = TβRI polymerization (Homo sapiens, UniProt P36897); assay: Crosslinking assay, N protein-induced TβRI polymerization; format: cell-based; details: HFL-1 cells, 24 h
TβRI polymerization, sequence (P36897 34-503): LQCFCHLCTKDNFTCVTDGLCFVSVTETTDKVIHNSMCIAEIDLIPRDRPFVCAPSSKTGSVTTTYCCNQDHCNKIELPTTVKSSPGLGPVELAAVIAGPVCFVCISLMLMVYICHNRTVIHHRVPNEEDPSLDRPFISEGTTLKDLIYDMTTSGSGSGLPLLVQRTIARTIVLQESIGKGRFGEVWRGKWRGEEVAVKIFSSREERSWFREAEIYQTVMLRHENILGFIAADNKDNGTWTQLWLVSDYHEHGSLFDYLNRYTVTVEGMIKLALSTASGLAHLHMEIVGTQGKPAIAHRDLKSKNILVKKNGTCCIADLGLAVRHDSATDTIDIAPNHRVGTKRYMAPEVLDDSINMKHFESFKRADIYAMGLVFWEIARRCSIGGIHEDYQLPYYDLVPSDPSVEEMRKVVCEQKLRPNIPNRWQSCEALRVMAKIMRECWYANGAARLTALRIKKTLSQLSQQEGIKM

TβRI-Smad2 interaction = TβRI-Smad2 interaction (Homo sapiens, UniProt Q15796); assay: Co-IP, N protein-induced TβRI-Smad2 interaction; format: cell-based; details: coIP
TβRI-Smad2 interaction, sequence (Q15796 2-467 limits assumed): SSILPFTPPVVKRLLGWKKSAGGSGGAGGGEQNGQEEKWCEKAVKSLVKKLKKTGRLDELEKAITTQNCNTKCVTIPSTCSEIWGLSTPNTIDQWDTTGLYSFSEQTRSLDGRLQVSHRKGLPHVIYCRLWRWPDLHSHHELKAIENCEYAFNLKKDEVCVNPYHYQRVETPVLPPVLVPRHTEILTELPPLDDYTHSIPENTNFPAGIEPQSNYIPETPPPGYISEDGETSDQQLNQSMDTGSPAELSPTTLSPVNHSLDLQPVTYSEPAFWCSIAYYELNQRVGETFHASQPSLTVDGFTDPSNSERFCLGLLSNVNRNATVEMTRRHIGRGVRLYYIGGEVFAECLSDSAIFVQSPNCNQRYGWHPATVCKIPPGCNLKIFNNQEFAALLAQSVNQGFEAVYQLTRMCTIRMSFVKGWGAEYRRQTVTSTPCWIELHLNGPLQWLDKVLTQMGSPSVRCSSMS
Procedure, shortened: as §1

MH1 domain of Smad3 = MH1 domain of Smad3 (Homo sapiens, UniProt P84022); assay: ITC assay, binding to MH1 domain of Smad3
MH1 domain of Smad3, sequence (P84022 10-136 limits assumed): as the sequence (P84022 10-136 limits assumed) above

[7] = test system: primary bone marrow-derived macrophages (BMDMs) and primary neutrophils; format: cell-based; details: mouse primary lung fibroblasts expressing N protein, 20 μM
Procedure, shortened: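 BMDMs: mouse tibial marrow flushed, red cells lysed, filtered at 40 µm, cultured 8 days in DMEM with 25% L929-conditioned medium. Neutrophils: isolated from marrow on a Percoll gradient (52/64/72%) at 1,545 g for 30 min at room temperature; 64/72% interface collected. Migration of both cell types toward N protein-expressing primary lung fibroblasts assessed.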

[8] = test system: N protein-induced pulmonary fibrosis; assay: N protein; format: in vivo, C57BL/6J mice; details: 10 mg/kg weekly for 30 days
Procedure, shortened: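 Male C57BL/6J mice (8 weeks) given N protein-expressing AAV or control AAV intranasally in 50 µL PBS. From day 4, test compound 10 mg/kg in saline given i.p. weekly. Sacrificed at day 30; n = 6 per group. Lung Smad3 phosphorylation assessed by western blot.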

α-SMA = assay: N protein-induced α-SMA/COL1A1 expression; format: cell-based, human
Procedure, shortened: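 HFL-1 cells transfected with N protein plasmid, then exposed to test compounds (10 µM for derivative comparison; otherwise varied times and doses). α-SMA and COL1A1 measured by western blot, normalized to tubulin. For collagen secretion, culture medium concentrated, held 16 h at 4°C and centrifuged; pellet dissolved in 0.05 M acetic acid, stained with Sirius red, washed, extracted, and read at 530 nm.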

[9] = Body and organ weight, behavior during RMY-205 administration; format: in vivo, mice
TGF-β/Smad signaling = assay: TGF-β-induced Smad3 phosphorylation and α-SMA/COL1A1 expression in cell lines; format: cell-based, human; details: 36 h
Smad3 = Smad3 (Homo sapiens, UniProt P84022); assay: ITC assay, RMY-205 binding to Smad3
Smad3, sequence (P84022 whole entry): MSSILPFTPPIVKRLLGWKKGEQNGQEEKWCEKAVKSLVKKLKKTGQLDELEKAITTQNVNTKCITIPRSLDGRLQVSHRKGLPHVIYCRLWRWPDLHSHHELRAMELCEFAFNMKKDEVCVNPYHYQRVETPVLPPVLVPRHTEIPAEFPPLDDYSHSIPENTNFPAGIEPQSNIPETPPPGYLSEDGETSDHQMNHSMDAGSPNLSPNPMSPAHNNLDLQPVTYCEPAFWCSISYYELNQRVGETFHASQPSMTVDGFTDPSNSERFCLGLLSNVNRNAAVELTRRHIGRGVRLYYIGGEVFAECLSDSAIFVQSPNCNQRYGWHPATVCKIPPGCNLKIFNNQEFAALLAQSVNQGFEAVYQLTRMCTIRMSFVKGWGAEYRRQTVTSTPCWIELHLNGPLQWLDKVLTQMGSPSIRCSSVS
Procedure, shortened: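 Isothermal titration calorimetry. Sample cell loaded with GST-Smad3 at 20 µM; injector loaded with test compound at 0.2 mM. Compound titrated stepwise into the Smad3 solution, with PBS as control. Heat changes analyzed to derive binding.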

Smad3 phosphorylation [10] = assay: N protein-induced Smad3 phosphorylation/activation in HFL-1 cells; format: cell-based, human
[11] = test system: IL6, IL8, CCL2, CXCL10 mRNA; assay: qRT-PCR of N protein-induced cytokine mRNA in HFL-1 cells; format: cell-based, human; details: 20 μM
[12] = test system: Smad2/3 nuclear translocation; assay: Smad2/3 nuclear translocation in HFL-1 cells; format: cell-based, human; details: 24 h
Procedure, shortened: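 HFL-1 cells expressing N protein treated with test compound for 24 h. Fixed in 4% formaldehyde and blocked in PBS with 3% BSA and 0.2% Triton X-100. Primary antibody overnight at 4°C; secondary antibody 1 h at room temperature in the dark; nuclei stained with DAPI for 10 min. Smad2/3 localization imaged by confocal microscopy.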

Smad2 phosphorylation = assay: N protein-induced Smad2 phosphorylation in HFL-1 cells; format: cell-based, human; details: 20 μM, 36 h
Procedure, shortened: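 HFL-1 cells transfected overnight with N protein plasmid, then exposed to test compound for 36 h (20 µM unless specified). Lysates boiled 10 min in SDS buffer, run on SDS-PAGE, transferred to PVDF and immunoblotted with ECL detection. p-Smad2 and p-Smad3 band intensities normalized to tubulin.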

[13] = Pharmacokinetic analysis in ICR mice; format: in vivo; details: male, mouse, plasma
Procedure, shortened: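 Male ICR mice (8 weeks) received a single dose of test compound: 2 mg/kg i.v., or 10 mg/kg i.p. or by oral gavage. Blood sampled at 5, 15 and 30 min and at 1, 2, 4, 8 and 24 h. Plasma obtained by centrifugation at 1,500g for 10 min, and compound content in plasma assayed.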

Smad3 phosphorylation [14] = assay: Nocodazole-induced Smad3 phosphorylation; format: cell-based, human; details: HFL-1, LX-2, and AC-16 cells; nocodazole 100 ng/mL, 12 h
TβRI = TβRI (Homo sapiens, UniProt P36897); assay: ITC assay, binding to TβRI; details: GST-tagged protein
TβRI, sequence (P36897 34-503): as the sequence (P36897 34-503) above

TβRI phosphorylation = assay: N protein-induced TβRI phosphorylation in HFL-1 cells; format: cell-based, human; details: 10 μM, 24 h

O=c1c(O)c(N2CCN(Cc3ccc(Br)cc3F)CC2)oc2ccccc12 [RMY-205, 2-(4-(4-bromo-2-fluorobenzyl)piperazin-1-yl)-3-hydroxy-4H-chromen-4-one]
N protein-elevated mRNA of CCL2, CXCL10, and IL-6 expression and their release levels [1]: suppression
N protein-induced α-SMA and COL1A1 expression [1]: significantly inhibited
N protein-induced transactivation activity of Smad [2]: inhibited
interaction between MH1 and MH2 domains (MH1-MH2 interaction): substantially enhance
renal fibrosis, Smad3 phosphorylation and COL1A1 expression induced by Adriamycin [3]: effectively alleviate
interactions between N protein and TβRI, TβRI and TβRII, or TβRI and FKBP12 [4]: did not interfere
recruiting THP1 macrophages and differentiated HL60 neutrophils by N protein [5]: attenuation
Smad3 binding to the promoters of genes of cytokines [6]: inhibited
binding to Smad2 (Smad2): not to either Smad2 or TβRI
N protein-induced TβRI polymerization (TβRI polymerization; 20 μM): not influenced
N protein-induced TβRI interaction with Smad2 (TβRI-Smad2 interaction): not with Smad2
Kd (MH1 domain of Smad3): 13.3 µM
recruitment of primary BMDMs and primary neutrophils [7]: abolished
N protein-induced phosphorylation of Smad3 in lung [8]: suppression
N protein-induced secretion of CCL2, CXCL10, and IL-6 in bronchoalveolar lavage fluid [8]: suppression
N protein-promoted infiltration of macrophages and neutrophils in the lung tissue [8]: markedly attenuated
alveolar septal thickening, α-SMA expression and collagen deposition ([8]; intraperitoneally): alleviated alveolar septal thickening and decreased α-SMA expression and collagen deposition
N protein-induced α-SMA and COL1A1 expression levels and collagen secretion (α-SMA; HFL-1 cells, time- and dose-dependent manner): downregulate
α-SMA inhibition ratio (%) (α-SMA; N-protein transfected HFL-1 cells, 10 μM, 24 h): 50.9 ± 14.0%
weight of the mice and of various organs (heart, liver, spleen, lungs, kidneys) ([9]; 10 mg/kg for 30 days): not significantly changed
behavior, weight of the body or various organs ([9]; during administration of RMY-205): no abnormal behavior or weight loss
TGF-β-induced Smad3 phosphorylation and α-SMA and COL1A1 expression (TGF-β/Smad signaling; HFL-1, AC16, LX-2 and human primary dermal cells, TGF-β 2 ng/mL): effectively inhibited
inhibition of TGF-β-induced Smad3 phosphorylation and α-SMA expression, compared with (E)-SIS3 (TGF-β/Smad signaling; HFL-1 cells, (E)-SIS3 3 μM): comparable with that by (E)-SIS3
Kd (Smad3): 8 µM
N protein-induced phosphorylation of Smad3 (Smad3 phosphorylation [10]; 20 μM, 36 h): inhibition
N protein-induced mRNA expression of IL6, IL8, CCL2, and CXCL10 [11]: downregulated
N protein-induced Smad2/3 nuclear translocation ([12]; 20 μM): blocked
N protein-induced phosphorylation of Smad2 (Smad2 phosphorylation): not of Smad2
AUC ([13]; ip, 10 mg/kg): 2130 ng·h/mL
AUC(0-inf) ([13]; ip, 10 mg/kg): 2130 ng·h/mL
Cmax ([13]; ip, 10 mg/kg): 1820 ng/mL
Tmax ([13]; ip, 10 mg/kg): 11.4 min
bioavailability ([13]; ip, 10 mg/kg): 42.8%
half-life ([13]; ip, 10 mg/kg): 496 min
AUC ([13]; iv, 2 mg/kg): 995 ng·h/mL
AUC(0-inf) ([13]; iv, 2 mg/kg): 995 ng·h/mL
Vd ([13]; iv, 2 mg/kg): 3 L/kg
clearance ([13]; iv, 2 mg/kg): 34 mL/min/kg
half-life ([13]; iv, 2 mg/kg): 119 min
AUC ([13]; po, 10 mg/kg): 1870 ng·h/mL
AUC(0-inf) ([13]; po, 10 mg/kg): 1870 ng·h/mL
Cmax ([13]; po, 10 mg/kg): 1040 ng/mL
Tmax ([13]; po, 10 mg/kg): 19.8 min
bioavailability ([13]; po, 10 mg/kg): 37.6%
half-life ([13]; po, 10 mg/kg): 153 min
nocodazole-induced Smad3 phosphorylation (Smad3 phosphorylation [14]): inhibited
binding to TβRI (TβRI): not to either Smad2 or TβRI

COc1cc2c(cc1OC)CN(C(=O)/C=C/c1c(-c3ccccc3)n(C)c3ncccc13)CC2 [(E)-SIS3]
N protein-induced Smad3 activation (Smad3 phosphorylation [10]; 3 μM, 36 h): no inhibitory effect

Cc1cccc(-c2[nH]c(C(C)(C)C)nc2-c2ccc3c(c2)OCO3)n1 [SB505124, reference compound]
N protein-induced TβRI polymerization (TβRI polymerization; 10 μM): could not prevent
N protein-induced expression of α-SMA and COL1A1 (α-SMA; HFL-1 cells, 10 μM, 24 h): failed to elevate
N protein-induced Smad phosphorylation, nuclear translocation, and transactivation activity (Smad3 phosphorylation [10]; 10 μM, 24 h): lost its ability to induce
Smad2/3 localization in the presence of N protein ([12]; 10 μM): remain in the cytosol
N protein-induced TβRI phosphorylation (TβRI phosphorylation): could block

— paper PMC9990178 (Cell Chemical Biology, 2023)
